Measured values: ChEMBL document CHEMBL1287805, “abeo-abietanes from Teucrium polium roots as protective factors against oxidative stress” (Bioorg Med Chem, 2010)
Active and inactive are the calls of the source. The rule behind the calls is not given here.

Experiments:
Format in all cases: functional
[1] = Antioxidant activity against bovine serum albumin oxidation after 60 mins
How it was run: (§1)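 BSA (10 mg/mL) oxidised with H2O2 (1.0 mM) and FeSO4 (0.5 mM) in the presence of sample; shaken 10 min, then TCA (10.0%) precipitation at 4 °C. Pellet derivatised with DNPH (10 mM) in 2 N HCl for 1 h at room temperature, reprecipitated with cold TCA, washed, and dissolved in 6 M guanidine-HCl (pH 6.5). Protein carbonyl formation was measured.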

[2] = Antioxidant activity against lipid peroxidation assessed as TBARS production using rape seed oil after 60 mins
How it was run: (§2)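 Rape seed oil emulsified with Tween-40 in Tris-HCl (0.2 M, pH 7.4). Test compound added at final 37.5, 75.0, 125.0 or 250.0 µM, then tubes held in a boiling water bath for 30 min. Absorbance read at 532 nm. Lipid peroxidation inhibition is given as percent versus a blank without compound. Triplicate.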

[3] = system: Radical scavenging activity; assay: Antioxidant activity assessed as DPPH radical scavenging activity
How it was run: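 DPPH absorbance at 515 nm read at 30 min against a blank. Compounds tested at 37.5, 75, 125 and 250 µM in triplicate, with Trolox as standard. IC50 is the concentration giving 50% inhibition of absorbance, taken from the plotted curves.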

[4] = Antioxidant activity against pentose 2-deoxyribose oxidation at 250 uM after 60 mins by TBA method
How it was run: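 Deoxyribose assay in KH2PO4/KOH (10.0 mM, pH 7.4) with H2O2, EDTA, FeCl3 and ascorbic acid (each 100.0 µM) plus 2-deoxyribose (2.8 mM). Compound at final 37.5–250.0 µM, incubated at 37 °C for 1 h. TBA/TCA added, heated at 90 °C for 30 min, read at 532 nm. Result is percent antioxidant capacity versus blank. Triplicate.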

[5] = Antioxidant activity against bovine serum albumin oxidation at 37.5 uM after 60 mins; how it was run: as §1
[6] = Antioxidant activity against lipid peroxidation assessed as TBARS production using rape seed oil at 250 uM after 60 mins; how it was run: as §2

SMILES	Activity [1]	Activity [2]	IC50 [3] [µM]	inhibition [4]	inhibition [5] [%]	inhibition [6] [%]
C[C@H]1Cc2c(O)c3c(c(O)c2O1)[C@@]1(C)CC[C@H]2C[C@@]2(C)C1=C(O)C3=O [TEUVINCENONE C]	Dose-dependent effect	Dose-dependent effect	97	50%	–	–
C[C@]12CC[C@H]3C[C@@]3(C)C1=C(O)C(=O)c1c2c(O)c2oc(CO)cc2c1O	Dose-dependent effect	Dose-dependent effect	101	inactive	–	–
C[C@@H]1Oc2c(O)c3c(c(O)c2[C@H]1O)C(=O)C(O)=C1C(C)(C)CCC[C@@]13C	Dose-dependent effect	Dose-dependent effect	71	50%	–	–
Cc1cc2c(O)c3c(c(O)c2o1)[C@@]1(C)CCCC(C)(C)C1=C(O)C3=O	Dose-dependent effect	Dose-dependent effect	76	inactive	–	–
CC1(C)CCC[C@@]2(C)C1=C(O)C(=O)c1c(O)c3c(c(O)c12)O[C@@H](CO)C3 [VILLOSIN C]	Dose-dependent effect	Dose-dependent effect	86	50%	–	–
Cc1cc2c(O)c3c(c(O)c2o1)[C@@]1(C)CC[C@H]2C[C@@]2(C)[C@@H]1CC3=O	Dose-dependent effect	Dose-dependent effect	130	50%	–	–
Cc1c(C)c2c(c(C)c1O)CCC(C)(C(=O)O)O2 (stereo not given) [TROLOX]	–	–	24	–	–	–
Cc1cc2c(O)c3c(c(O)c2o1)[C@@]1(C)CCC(=O)C(C)(C)C1=C(O)C3=O	Dose-dependent effect	Dose-dependent effect	64	50%	–	–
C[C@H]1Cc2c(O)c3c(c(O)c2O1)[C@@]1(C)CC[C@H]2C[C@@]2(C)[C@@H]1CC3=O [TEUVINCENONE D]	Dose-dependent effect	Dose-dependent effect	111	50%	–	–
Cc1cc2c(O)c3c(c(O)c2o1)[C@@]1(C)CC[C@H]2C[C@@]2(C)C1=C(O)C3=O	Dose-dependent effect	Dose-dependent effect	55	inactive	31	76.9
C[C@H]1Cc2c(O)c3c(c(O)c2O1)[C@@]1(C)CCCC(C)(C)C1=C(O)C3=O [TEUVINCENONE B]	Dose-dependent effect	Dose-dependent effect	55	50%	–	–
C[C@@H]1Oc2c(O)c3c(c(O)c2[C@H]1O)C(=O)C(O)=C1[C@]3(C)CC[C@H]2C[C@@]12C	Dose-dependent effect	Dose-dependent effect	84	50%	–	–
CC1(C)CCC[C@@]2(C)C1=C(O)C(=O)c1c2c(O)c2oc(CO)cc2c1O	Dose-dependent effect	Dose-dependent effect	120	50%	–	–
C[C@H]1Cc2c(O)c3c(c(O)c2O1)[C@@]1(C)CCC(=O)C(C)(C)C1=C(O)C3=O [TEUVINCENONE A]	Dose-dependent effect	Dose-dependent effect	63	50%	–	–
